The record followed here is ChEMBL document CHEMBL4219167, “Disulfiram-based disulfides as narrow-spectrum antibacterial agents” (Bioorg Med Chem Lett, 2018).

Experiment [1] has as its system Staphylococcus aureus. Nature of the experiment: Antibacterial activity against methicillin-resistant Staphylococcus aureus COL after 20 hrs by broth microdilution assay. It counts as functional.
The subject of experiment [2] is Staphylococcus aureus. Nature of the experiment: Antibacterial activity against vancomycin-intermediate resistant Staphylococcus aureus AR-217 after 20 hrs by broth microdilution assay. It counts as functional. Particulars: AR-217, 20 h. A general note: Dilution methods test growth across graded concentrations, often in twofold steps.
For experiment [3], the system named is Staphylococcus aureus. Nature of the experiment: Antibacterial activity against vancomycin-resistant Staphylococcus aureus HIP14300 after 20 hrs by broth microdilution assay. It is filed as functional. Particulars: HIP14300, 20 h.
The subject of experiment [4] is Staphylococcus epidermidis. In words: Antibacterial activity against vancomycin-intermediate resistant Staphylococcus epidermidis NRS6 after 20 hrs by broth microdilution assay. It counts as functional. Particulars: NRS6, 20 h.
For experiment [5], the system named is Streptococcus pyogenes. In words: Antibacterial activity against Streptococcus pyogenes H293 after 20 hrs by broth microdilution assay. It is filed as functional. Particulars: H293, 20 h.
The subject of experiment [6] is Streptococcus agalactiae. In words: Antibacterial activity against Streptococcus agalactiae SGBS005 after 20 hrs by broth microdilution assay. It counts as functional. Particulars: SGBS005, 20 h.
Experiment [7] deals with Streptococcus pneumoniae. Nature of the experiment: Antibacterial activity against Streptococcus pneumoniae TCH8431 after 20 hrs by broth microdilution assay. It is filed as functional. To be noted: TCH8431, 20 h.
The test system of experiment [8] is Enterococcus faecium. Nature of the experiment: Antibacterial activity against vancomycin-resistant Enterococcus faecium ATCC 700221 after 20 hrs by broth microdilution assay. It is filed as functional. Particulars: ATCC 700221, 20 h. The method, boiled down: (§1)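 Brain heart infusion broth at 37°C; E. faecium under 5% CO2. Cells at 0.5 McFarland are diluted 1:100 and exposed to serial dilutions (DMSO stocks 1 mM or 1 mg/mL; controls in water).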

Experiment [9] concerns HepG2. Nature of the experiment: Cytotoxicity against human HepG2 cells assessed as reduction in cell viability after 72 hrs by MTT assay. It is filed as cell-based. Particulars: HepG2, 72 h. For orientation: Formazan colour is commonly taken as a measure of viable cells.
Experiment [10] deals with Bacillus anthracis. Nature of the experiment: Antibacterial activity against Bacillus anthracis Ames 35 after 20 hrs by broth microdilution assay. It is filed as functional. To be noted: Ames 35, 20 h.
The subject of experiment [11] is Bacillus anthracis. In words: Antibacterial activity against Bacillus anthracis Sterne 34F2 after 20 hrs by broth microdilution assay. It counts as functional. Particulars: Sterne 34F2, 20 h.
Experiment [12] has as its system Bacillus anthracis. In words: Antibacterial activity against Bacillus anthracis UM23-1 after 20 hrs by broth microdilution assay. It counts as functional. To be noted: UM23-1, 20 h.
For experiment [13], the system named is Bacillus anthracis. In words: Antibacterial activity against Bacillus anthracis Weybridge after 20 hrs by broth microdilution assay. It counts as functional.
In experiment [14] the test system is Francisella tularensis. Nature of the experiment: Antibacterial activity against Francisella tularensis Utah 112 after 20 hrs by broth microdilution assay. It counts as functional. To be noted: Utah 112, 20 h.
For experiment [15], the system named is Yersinia pestis. In words: Antibacterial activity against Yersinia pestis Kim D2 after 20 hrs by broth microdilution assay. To be noted: Kim D2, 20 h. It is filed as functional.
In experiment [16] the test system is Yersinia pestis. In words: Antibacterial activity against Yersinia pestis Kuma D7 after 20 hrs by broth microdilution assay. Particulars: Kuma D7, 20 h. It counts as functional.
Experiment [17] has as its system Bacillus cereus. Nature of the experiment: Antibacterial activity against Bacillus cereus Gibson 971 after 20 hrs by broth microdilution assay. To be noted: Gibson 971, 20 h. It counts as functional.
Experiment [18] concerns Corynebacterium striatum. In words: Antibacterial activity against Corynebacterium striatum FS-1 after 20 hrs by broth microdilution assay. It counts as functional. Particulars: FS-1, 20 h.
Experiment [19] relates to Listeria monocytogenes. In words: Antibacterial activity against Listeria monocytogenes Gibson after 20 hrs by broth microdilution assay. It is filed as functional. The method, boiled down:
as §1

The test system of experiment [20] is Micrococcus luteus. Nature of the experiment: Antibacterial activity against Micrococcus luteus SK58 after 20 hrs by broth microdilution assay. It counts as functional. To be noted: SK58, 20 h.
In experiment [21] the test system is Rhodococcus erythropolis. In words: Antibacterial activity against Rhodococcus erythropolis SK121 after 20 hrs by broth microdilution assay. Particulars: SK121, 20 h. It counts as functional. The method, boiled down: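 R. erythropolis grown in brain heart infusion broth at 30°C. A 0.5 McFarland suspension diluted 1:100 is treated with serial dilutions from 1 mM or 1 mg/mL DMSO stocks; control antibiotics are in water.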

The subject of experiment [22] is Acinetobacter baumannii. Nature of the experiment: Antibacterial activity against Acinetobacter baumannii AB5075 after 20 hrs by broth microdilution assay. It counts as functional. To be noted: AB5075, 20 h.
Experiment [23] relates to Brucella neotomae. Nature of the experiment: Antibacterial activity against Brucella neotomae 5K33 after 20 hrs by broth microdilution assay. It is filed as functional. To be noted: 5K33, 20 h.
The test system of experiment [24] is Burkholderia multivorans. In words: Antibacterial activity against Burkholderia multivorans CF2 after 20 hrs by broth microdilution assay. It is filed as functional. To be noted: CF2, 20 h. The method, boiled down:
(§2)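 Medium is tryptic soy broth, 37°C. Overnight culture is adjusted to 0.5 McFarland, diluted 1:100 and exposed to serial dilutions (test agents from 1 mM or 1 mg/mL DMSO stocks; control antibiotics in water). Incubation lasts 20 h. MIC is the lowest concentration with no visible growth.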

Experiment [25] concerns Burkholderia cepacia. In words: Antibacterial activity against Burkholderia cepacia UCB 717 after 20 hrs by broth microdilution assay. It is filed as functional. Particulars: UCB 717, 20 h. The gist of the method: as §2
In experiment [26] the test system is Citrobacter freundii. In words: Antibacterial activity against Citrobacter freundii 4_7_47CFAA after 20 hrs by broth microdilution assay. It is filed as functional. The gist of the method:
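Brucella broth, 37°C, 5% CO2. Inoculum is 0.5 McFarland diluted 1:100, with serial drug dilutions from DMSO stocks (1 mM or 1 mg/mL) and control antibiotics in water.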

Experiment [27] concerns Escherichia coli. In words: Antibacterial activity against Escherichia coli DC10B after 20 hrs by broth microdilution assay. It is filed as functional. The gist of the method: as §2
For experiment [28], the system named is Klebsiella pneumoniae. In words: Antibacterial activity against Klebsiella pneumoniae 700603 after 20 hrs by broth microdilution assay. It counts as functional. To be noted: Klebsiella pneumoniae, 700603, 20 h. The gist of the method: as §2
Experiment [29] concerns Proteus mirabilis. Nature of the experiment: Antibacterial activity against Proteus mirabilis HM-752 after 20 hrs by broth microdilution assay. It is filed as functional. To be noted: HM-752, 20 h. The gist of the method: as §2
Experiment [30] has as its system Pseudomonas aeruginosa. In words: Antibacterial activity against Pseudomonas aeruginosa ATCC 15442 after 20 hrs by broth microdilution assay. It is filed as functional. To be noted: ATCC 15442, 20 h. The gist of the method: as §2
Experiment [31] relates to Salmonella typhi. In words: Antibacterial activity against Salmonella typhi Ty2 after 20 hrs by Todd Hewitt broth broth microdilution method. It is filed as functional, Salmonella enterica subsp. enterica serovar Typhi str. Ty2. To be noted: Salmonella enterica.
Experiment [32] concerns Yersinia enterocolitica. In words: Antibacterial activity against Yersinia enterocolitica WA-314 after 20 hrs by broth microdilution assay. It counts as functional. To be noted: WA-314, 20 h. The method, boiled down: (§3)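 Yersinia cultured in tryptic soy broth at 28°C. A 0.5 McFarland suspension diluted 1:100 receives serial dilutions of agents from 1 mM or 1 mg/mL DMSO stocks; control antibiotics are in water.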

Experiment [33] deals with Shigella dysenteriae. In words: Antibacterial activity against Shigella dysenteriae Newcastle 1934 after 20 hrs by broth microdilution assay. It is filed as functional. To be noted: Newcastle 1934, 20 h. The gist of the method:
as §2

Experiment [34] deals with Vibrio cholerae. In words: Antibacterial activity against Vibrio cholerae TS D4 after 20 hrs by Todd Hewitt broth broth microdilution method. Particulars: TS D4, 20 h. It is filed as functional.
Experiment [35] deals with Yersinia pseudotuberculosis. In words: Antibacterial activity against Yersinia pseudotuberculosis P61 after 20 hrs by broth microdilution assay. It counts as functional. Particulars: P61, 20 h. The method, boiled down: as §3
Experiment [36] relates to Staphylococcus epidermidis. In words: Antibacterial activity against vancomycin-intermediate resistant Staphylococcus epidermidis NRS53 after 20 hrs by broth microdilution assay. It counts as functional. Particulars: NRS53, 20 h.

What is called MIC is the lowest concentration that inhibits growth of the organism. Lower therefore signals a more susceptible organism. One may read the IC50 as the concentration that inhibits the measured activity by half.

In brackets after ≈: the same amount, converted by molar mass.

As to `CCCCCCCCCSSC(=S)N(CC)CC`, the MIC in experiment [1] was 8 µM (≈ 2.46 µg/mL); in experiment [2] it was 8 µM (≈ 2.46 µg/mL); in experiment [3] it was 16 µM (≈ 4.92 µg/mL); in [4], 4 µM (≈ 1.23 µg/mL); in experiment [5] it was 8 µM (≈ 2.46 µg/mL); in experiment [6], 32 µM (≈ 9.84 µg/mL). Further, the MIC in [7] and in experiment [8] was 8 µM (≈ 2.46 µg/mL) throughout. Further, the IC50 in experiment [9] came to 55 µM.
For the molecule `CCCCCCSSC(=S)N(CC)CC` [DIETHYLCARBAMO(DITHIOPEROXO)THIOATE], the MIC is 16 µM (≈ 4.25 µg/mL) in [1]; 4 µM (≈ 1.06 µg/mL) in experiment [2]; 8 µM (≈ 2.12 µg/mL) in experiment [3]; 8 µM (≈ 2.12 µg/mL) in experiment [4]; more than 32 µM in experiment [5]; more than 32 µM in experiment [6]. Moreover, the MIC in experiment [7] is more than 32 µM; in [8] it was more than 32 µM; in [10] it was 4 µM (≈ 1.06 µg/mL); in [11], 4 µM (≈ 1.06 µg/mL); in experiment [12] it was 2 µM (≈ 0.531 µg/mL); in [13] it was 8 µM (≈ 2.12 µg/mL). The MIC in [14] was found to be 32 µM (≈ 8.5 µg/mL); in [15], 32 µM (≈ 8.5 µg/mL); in experiment [16], 32 µM (≈ 8.5 µg/mL); in experiment [17], 2 µM (≈ 0.531 µg/mL); in experiment [18] it was 16 µM (≈ 4.25 µg/mL); in experiment [19], 8 µM (≈ 2.12 µg/mL). The MIC in experiment [20] is 16 µM (≈ 4.25 µg/mL); in [21], 8 µM (≈ 2.12 µg/mL); in experiment [22] it was more than 32 µM; in experiment [23], more than 32 µM; in experiment [24], more than 32 µM; in experiment [25] it was more than 32 µM. For the same molecule, the MIC in experiment [26], in experiment [27], in experiment [28], in [29], in [30] and in experiment [31] was more than 32 µM each time. In addition, the MIC in experiment [32], in experiment [33], in [34] and in experiment [35] was more than 32 µM each time. The IC50 in experiment [9] came to 51 µM.
Consider `CN[C@H](CC(C)C)C(=O)N[C@H]1C(=O)N[C@@H](CC(N)=O)C(=O)N[C@H]2C(=O)N[C@H]3C(=O)N[C@H](C(=O)N[C@H](C(=O)O)c4cc(O)cc(O)c4-c4cc3ccc4O)[C@H](O)c3ccc(c(Cl)c3)Oc3cc2cc(c3O[C@@H]2O[C@H](CO)[C@@H](O)[C@H](O)[C@H]2O[C@H]2C[C@](C)(N)[C@H](O)[C@H](C)O2)Oc2ccc(cc2Cl)[C@H]1O` [VANCOMYCIN], for which the MIC was 1 µM (≈ 1.45 µg/mL) in [1]; more than 32 µM in [3]; 8 µM (≈ 11.6 µg/mL) in experiment [4]; not above 0.5 µM in experiment [5]; not above 0.5 µM in experiment [6]; not above 0.5 µM in experiment [7]. Further, the MIC was more than 32 µM in experiment [8] and 8 µg/mL (≈ 5.52 µM) in experiment [36].
